The values that follow come from ChEMBL document CHEMBL5316288, “Synthetic Strategies for Improving Solubility: Optimization of Novel Pyrazolo[1,5-a]pyrimidine CFTR Activator That Ameliorates Dry Eye Disease” (J Med Chem, 2023).

Data set [1] addresses T1, Cystic fibrosis transmembrane conductance regulator (Homo sapiens, UniProt P13569). The experiment in a line: Activation of human wild-type CFTR stably expressed in CHO-K1 cells co-expressing halide sensors YFP-H148Q/I152L assessed as CFTR-mediated iodide influx incubated for 10 mins by YFP fluorescence quenching assay. The class given is cell-based.
Target sequence in this assay (P13569 whole entry): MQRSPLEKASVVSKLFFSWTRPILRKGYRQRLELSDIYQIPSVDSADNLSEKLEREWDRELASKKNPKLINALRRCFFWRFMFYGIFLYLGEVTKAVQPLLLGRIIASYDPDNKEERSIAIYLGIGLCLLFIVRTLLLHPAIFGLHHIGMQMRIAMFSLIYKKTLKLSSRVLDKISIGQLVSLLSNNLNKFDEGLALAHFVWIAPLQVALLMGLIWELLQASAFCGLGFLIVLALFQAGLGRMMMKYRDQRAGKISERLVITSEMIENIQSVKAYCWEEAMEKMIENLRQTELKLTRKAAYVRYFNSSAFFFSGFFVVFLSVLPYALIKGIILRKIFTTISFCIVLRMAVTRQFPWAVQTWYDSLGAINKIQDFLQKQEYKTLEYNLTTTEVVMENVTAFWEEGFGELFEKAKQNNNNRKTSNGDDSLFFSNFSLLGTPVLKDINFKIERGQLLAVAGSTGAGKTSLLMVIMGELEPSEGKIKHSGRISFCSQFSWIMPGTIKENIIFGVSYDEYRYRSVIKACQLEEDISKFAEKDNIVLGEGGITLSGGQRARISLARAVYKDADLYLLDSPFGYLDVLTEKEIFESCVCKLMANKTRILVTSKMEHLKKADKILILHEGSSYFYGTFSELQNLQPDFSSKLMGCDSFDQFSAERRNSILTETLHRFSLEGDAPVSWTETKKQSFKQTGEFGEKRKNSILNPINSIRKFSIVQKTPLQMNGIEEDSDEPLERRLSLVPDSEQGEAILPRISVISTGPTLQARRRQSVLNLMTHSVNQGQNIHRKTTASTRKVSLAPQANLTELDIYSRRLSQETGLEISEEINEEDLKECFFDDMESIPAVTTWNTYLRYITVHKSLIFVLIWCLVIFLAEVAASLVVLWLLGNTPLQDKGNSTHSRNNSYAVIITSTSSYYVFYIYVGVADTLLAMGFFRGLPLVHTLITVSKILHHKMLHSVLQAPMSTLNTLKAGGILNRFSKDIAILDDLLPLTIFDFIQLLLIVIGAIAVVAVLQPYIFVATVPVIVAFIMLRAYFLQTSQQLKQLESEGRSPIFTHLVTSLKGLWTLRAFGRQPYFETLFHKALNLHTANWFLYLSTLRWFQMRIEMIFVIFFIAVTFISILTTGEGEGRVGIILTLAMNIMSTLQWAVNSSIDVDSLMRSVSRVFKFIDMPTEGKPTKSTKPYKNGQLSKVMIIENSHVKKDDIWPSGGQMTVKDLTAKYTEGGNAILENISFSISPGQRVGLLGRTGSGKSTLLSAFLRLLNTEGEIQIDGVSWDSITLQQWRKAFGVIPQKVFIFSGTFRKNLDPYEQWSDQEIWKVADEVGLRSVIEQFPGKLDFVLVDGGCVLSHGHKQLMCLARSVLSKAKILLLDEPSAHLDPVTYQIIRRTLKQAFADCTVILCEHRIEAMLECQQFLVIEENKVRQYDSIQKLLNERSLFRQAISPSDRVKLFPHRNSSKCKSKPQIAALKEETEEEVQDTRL
Data set [2] in a line: Solubility of compound in PBS at 7.5 at 0.5 mg/ml incubated for 90 mins by LC-MS/MS analysis. The class given is physicochemical. The procedure, abridged: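 Thermodynamic solubility: compound at 0.5 mg/mL in isotonic phosphate-buffered saline, pH 7.5, vortexed for 90 min. The solution was then filtered sequentially through 0.45, 1.2 and 5.0 μm filters. Concentration was measured by LC-MS/MS against a ≥6-point internal-standard calibration curve (weighted 1/x linear or quadratic) and back-calculated.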

The target in data set [3] is T1, Cystic fibrosis transmembrane conductance regulator. The experiment in a line: Activation of human wild-type CFTR stably expressed in rat FRT cells assessed as increase in apical membrane chloride current incubated for 20 mins by patch-clamp assay. The class given is cell-based.
Target sequence in this assay (P13569 whole entry): as above
The species entered for data set [4] is Mus musculus. The experiment in a line: Effect on tear secretion in C57BL/6J mouse assessed as increase in tear volume at 1 to 72 uM,TOP and measured upto 6 hrs by phenol red thread test. The note with it: dose 1-72 µM. The data set is classed as functional. A digest of the protocol:
(§1)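 Normal female C57BL/6J mice received 2.5 μL eye drops in both eyes, held for 30 s. Vehicle was 5% polyoxyl 35 castor oil in sodium phosphate buffer. Tear volume was read by phenol red thread placed 15 s in the lateral canthus, wet length by caliper. Readings were taken at 0 h (baseline) and at 1, 3 and 6 h post-dose; n = 6.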

The species entered for data set [5] is Mus musculus. The experiment in a line: Effect on tear secretion in C57BL/6J mouse assessed as maximum tear volume at 1 to 72 uM,TOP and measured after 3 hr by phenol red thread test. The class given is functional. Particulars: dose 1-72 µM. The procedure, abridged: as §1
The target of data set [6] is T1, Cystic fibrosis transmembrane conductance regulator. The experiment in a line: Activation of human CFTR expressed in CHO-K1 cells assessed as increase in intracellular cAMP level at 10 uM incubated for 10 mins in presence of IBMX by Immunoassay. The data set is classed as cell-based. The note with it: filed as activator.
Target sequence in this assay (P13569 whole entry, looked up): as the sequence (P13569 whole entry) above
Data set [7] has the same target. As to the kind of experiment: Activation of human wild-type CFTR stably expressed in CHO-K1 cells assessed as increase in chloride current at holding potential 0 mV at 30 uM by whole-cell patch-clamp assay. The note with it: filed as activator.
Target sequence in this assay (P13569 whole entry, looked up): as the sequence (P13569 whole entry) above
Data set [8] is filed under the species Mus musculus. As to the kind of experiment: Amelioration ocular surface damage in scopolamine-induced dry eye in C57BL/6J mouse model assessed as recovery of tear volume at 0.3 %,TOP 3 times day for 10 days by phenol red thread test. The data set is classed as functional, organism-based. The note with it: time 10.0 day. The procedure, abridged:
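In scopolamine-induced dry eye mice (0.5 mg/0.1 mL s.c. three times daily, 14 days), drops were given three times daily for 10 days. Scopolamine continued for the first 8 days. Tear volume was read with phenol red thread placed 15 s in the lateral canthus, wet length by caliper. Readings were taken before induction, after induction and after 10 days of drops; n = 5.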

For data set [9], the species on record is Mus musculus. As to the kind of experiment: Amelioration ocular surface damage in scopolamine-induced dry eye in C57BL/6J mouse model assessed as decrease in IL-17 mRNA expression level in conjunctiva at 0.3 %,TOP 3 times day for 10 days by RT-PCR analysis. Particulars: time 10.0 day. The class given is functional, organism-based. The procedure, abridged:
(§2)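 Dry eye was induced with scopolamine hydrobromide 0.5 mg/0.1 mL given subcutaneously three times daily for 14 days. Eye drops were then applied to both eyes three times daily for 10 days, with scopolamine continued for the first 8 treatment days. The vehicle was 5% polyoxyl 35 castor oil in sodium phosphate buffer. Corneal and conjunctival IL-17 mRNA was measured by real-time PCR; mean ± S.E., n = 5.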

For data set [10], the species on record is Mus musculus. The experiment in a line: Amelioration ocular surface damage in scopolamine-induced dry eye in C57BL/6J mouse model assessed as decrease in TNF-alpha mRNA expression level in conjunctiva at 0.3 %,TOP 3 times day for 10 days by RT-PCR analysis. The note with it: time 10.0 day. The class given is functional, organism-based. A digest of the protocol: (§3)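 Dry eye was induced by subcutaneous scopolamine hydrobromide 0.5 mg/0.1 mL three times daily for 14 days. Eye drops (vehicle, 0.3% diquafosol or test agent) followed three times daily for 10 days, with scopolamine continued for the first 8 days. Cornea and conjunctiva mRNA for MMP-2 and TNF-α was quantified by real-time PCR; n = 5.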

The species entered for data set [11] is Mus musculus. As to the kind of experiment: Amelioration ocular surface damage in scopolamine-induced dry eye in C57BL/6J mouse model assessed as decrease in MMP-2 mRNA expression level in conjunctiva at 0.3 %,TOP 3 times day for 10 days by RT-PCR analysis. Particulars: time 10.0 day. The class given is functional, organism-based. The procedure, abridged: as §3

The species entered for data set [12] is Mus musculus. The experiment in a line: Amelioration ocular surface damage in scopolamine-induced dry eye in C57BL/6J mouse model assessed as decrease in IL-17 mRNA expression level in cornea at 0.3 %,TOP 3 times day for 10 days by RT-PCR analysis. The data set is classed as functional, organism-based. The note with it: time 10.0 day. A digest of the protocol:
as §2

For data set [13], the species on record is Mus musculus. As to the kind of experiment: Amelioration ocular surface damage in scopolamine-induced dry eye in C57BL/6J mouse model assessed as decrease in TNF-alpha mRNA expression level in cornea at 0.3 %,TOP 3 times day for 10 days by RT-PCR analysis. The note with it: time 10.0 day. The class given is functional, organism-based. The procedure, abridged:
as §3

The species entered for data set [14] is Mus musculus. The experiment in a line: Amelioration ocular surface damage in scopolamine-induced dry eye in C57BL/6J mouse model assessed as decrease in MMP-2 mRNA expression level in cornea at 0.3 %,TOP 3 times day for 10 days by RT-PCR analysis. The note with it: time 10.0 day. The data set is classed as functional, organism-based. A digest of the protocol:
as §3

Molecules are shown by their SMILES. ≈ marks a conversion by molar mass, not a printed value. Calls of active or inactive are those of the source. The rule behind the calls is not given here.

As for `COc1ccc(-c2ccnc3cc(C(=O)Nc4ccc(OCCN5CCOCC5)cc4)nn23)cc1OC`, the EC50 in data set [1] came out at 6 nM.

Consider `COc1ccc(-c2ccnc3cc(C(=O)N4CCN(C(=O)OC(C)(C)C)CC4)nn23)cc1OC`, for which the EC50 in data set [1] was determined as 270 nM.

`COc1ccc(-c2ccnc3cc(C(=O)N4CC[C@@H](NC(=O)OC(C)(C)C)C4)nn23)cc1OC`: the EC50 in data set [1] stood at 370 nM. On to `COc1ccc(-c2ccnc3cc(C(=O)N4CCN(C)CC4)nn23)cc1OC`, for which, in data set [1], the EC50 is 8100 nM.

With `COc1ccc(-c2ccnc3cc(C(=O)Nc4ccc(C(=O)N5CCN(C(=O)OC(C)(C)C)CC5)cc4)nn23)cc1OC`, the EC50 in data set [1] was determined as 17 nM. Regarding `COc1ccc(-c2ccnc3cc(C(=O)Nc4ccc(C(=O)N5CCN(C)CC5)cc4)nn23)cc1OC.Cl`, the half-maximal effective concentration (EC50) in data set [1] was found to be 290 nM. Further, the solubility (thermodynamic) at 1.5 h in data set [2] (PBS, pH 7.5) is 237 µM. Regarding `COC(=O)C12CC(NC(=O)c3cc4nccc(-c5ccc(OC)c(OC)c5)n4n3)(C1)C2`, in data set [1], the EC50 is 310 nM. In addition, the solubility (thermodynamic) at 1.5 h in [2] (PBS, pH 7.5) is 1.42 µM (≈ 0.599 µg/mL). `COc1ccc(-c2ccnc3cc(C(=O)N4CCN(C(=O)c5ccccc5)[C@H](C)C4)nn23)cc1OC` yielded a thermodynamic solubility at 1.5 h in data set [2] (PBS, pH 7.5) of 159 µM (≈ 77 µg/mL). Turning to `COc1ccc(-c2ccnc3cc(C(=O)Nc4ccccc4)nn23)cc1OC`, the EC50 in [1] is 65 nM. The compound also yielded a solubility (thermodynamic) at 1.5 h in data set [2] (buffer, pH 7.5, 1.5 h) of 0.059 µM (≈ 0.0221 µg/mL). Turning to `CCOc1ccc(NC(=O)c2cc3nccc(-c4ccc(OC)c(OC)c4)n3n2)cc1`, the EC50 in [3] was found to be 342 nM; in [1], 18 nM. Also, the Activity entry in data set [4] is “Dose-Dependent Effect”. Further, the outcome in data set [5] was Active. As for `COc1ccc(-c2ccnc3cc(C(=O)N4CCN(C(=O)C5CC5)CC4)nn23)cc1OC`, the EC50 in [1] was 1700 nM. As for `COc1ccc(-c2ccnc3cc(C(=O)N4CCN(C(=O)c5ccccc5)CC4)nn23)cc1OC`, in data set [1], the EC50 amounted to 110 nM. Moreover, the thermodynamic solubility at 1.5 h in data set [2] (PBS, pH 7.5) turned out to be 10.1 µM (≈ 4.74 µg/mL). As for `C=C[C@@]1(C)CC(=O)[C@]2(O)[C@@]3(C)[C@@H](O)CCC(C)(C)[C@@H]3[C@H](O)[C@H](OC(C)=O)[C@@]2(C)O1`, the outcome in [6] and in [7] was Active. In data set [2] (PBS, pH 7.5), `COc1ccc(-c2ccnc3cc(C(=O)N[C@H]4CC[C@@H](C(=O)OC)CC4)nn23)cc1OC` had a thermodynamic solubility at 1.5 h of 7.55 µM (≈ 3.31 µg/mL). Consider `O=c1ccn(C2O[C@H](COP(=O)(O)OP(=O)(O)OP(=O)(O)OP(=O)(O)OC[C@H]3O[C@@H](n4ccc(=O)[nH]c4=O)[C@H](O)[C@@H]3O)[C@@H](O)[C@H]2O)c(=O)[nH]1` (some centres undefined), for which the outcome in data set [8], in data set [9], in data set [10], in data set [11], in data set [12] and in [13] was Active. Further, the result in data set [14] was Active. With `COc1ccc(-c2ccnc3cc(C(=O)Nc4ccc(C(=O)O)cc4)nn23)cc1OC`, in data set [1], the EC50 turned out to be 310 nM. The compound further returned a solubility (thermodynamic) at 1.5 h in [2] (PBS, pH 7.5) of 5.21 µM (≈ 2.18 µg/mL). For `COC(=O)c1ccc(NC(=O)c2cc3nccc(-c4ccc(OC)c(OC)c4)n3n2)cc1`, the EC50 in [1] is 14 nM. Still for that read-out and setting: the value for `COC(=O)c1ccc(NC(=O)c2cc3nccc(-c4ccc(OC)c(OC)c4)n3n2)c(Cl)c1` was 2700 nM. The same measure, in the same setting: the value for `COC(=O)c1ccc(CNC(=O)c2cc3nccc(-c4ccc(OC)c(OC)c4)n3n2)cc1` was 470 nM. Still for that read-out and setting: to `COc1ccc(-c2ccnc3cc(C(=O)N4CCN(C(C)C)CC4)nn23)cc1OC` belongs 6000 nM; to `COc1ccc(-c2ccnc3cc(C(=O)N4CCN(Cc5ccccc5)CC4)nn23)cc1OC`, 730 nM; to `COc1ccc(-c2ccnc3cc(C(=O)N4CCNCC4)nn23)cc1OC`, 17000 nM. Take `COc1ccc(-c2ccnc3cc(C(=O)N4CCN(C5CC5)CC4)nn23)cc1OC`: the EC50 in data set [1] was determined as 1400 nM. The same measure, in the same setting: the value for `COc1ccc(-c2ccnc3cc(C(=O)Nc4ccc(N5CCOCC5)cc4)nn23)cc1OC` was 7 nM. On to `COc1ccc(-c2ccnc3cc(C(=O)Nc4ccc(C(=O)O)cc4F)nn23)cc1OC`, for which the EC50 in [1] stood at 42 nM. This compound displayed a solubility (thermodynamic) at 1.5 h in [2] (PBS, pH 7.5) of 0.341 µM (≈ 0.149 µg/mL). As to `COc1ccc(-c2ccnc3cc(C(=O)NC4CCCCC4)nn23)cc1OC`, in data set [1], the EC50 was 130 nM. On the same count and under the same terms, the value for `COc1ccc(-c2ccnc3cc(C(=O)N4CC(NC(=O)OC(C)(C)C)C4)nn23)cc1OC` was 700 nM; that for `COc1ccc(-c2ccnc3cc(C(=O)N4CCN(c5ccccc5)CC4)nn23)cc1OC` was 840 nM. Turning to `COc1ccc(-c2ccnc3cc(C(=O)N[C@H]4CC[C@H](C(=O)OC)CC4)nn23)cc1OC`, in data set [2] (PBS, pH 7.5), the solubility (thermodynamic) at 1.5 h was determined as 1.39 µM (≈ 0.611 µg/mL). On to `COc1ccc(-c2ccnc3cc(C(=O)Nc4ccc(C(=O)NCCN)cc4)nn23)cc1OC`, for which, in data set [1], the EC50 turned out to be 16000 nM. As for `COc1ccc(-c2ccnc3cc(C(=O)N4CCN(C(=O)c5ccccc5)C(C)(C)C4)nn23)cc1OC`, the EC50 in [1] came to 200 nM. Moreover, the solubility (thermodynamic) at 1.5 h in data set [2] (PBS, pH 7.5) worked out at 1.82 µM (≈ 0.907 µg/mL). For `COc1ccc(-c2ccnc3cc(C(=O)NCc4ccc(N5CCOCC5)cc4)nn23)cc1OC`, the half-maximal effective concentration (EC50) in data set [1] was 710 nM.
